Assay results as given in ChEMBL document CHEMBL1781999, “Lead optimization of aryl and aralkyl amine-based triazolopyrimidine inhibitors of Plasmodium falciparum dihydroorotate dehydrogenase with antimalarial activity in mice” (J Med Chem, 2011).
In brackets after ≈: the same amount, converted by molar mass.

Tests used:
[1] = tested on: Mus musculus; assay: Cmax in Swiss mouse at 20 mg/kg, po measured after 24 hrs by LC-MS analysis; type: ADME, organism-based; design: dose 20 mg/kg, route oral; conditions: in vivo
Procedure, shortened: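 Non-fasted male Swiss outbred mice given a single oral gavage dose in 0.5% w/v sodium carboxymethylcellulose, 0.5% v/v benzyl alcohol, 0.4% v/v Tween 80. One mouse per time point, cardiac blood under isoflurane, sampling to 24 h. Plasma stabilized, acetonitrile-precipitated, quantified by LC-MS against blank-plasma standards; Cmax read from concentration-time profile.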

[2] = (§1) Plasma protein binding in human by albumin chromatographic method; type: ADME, cell-free; conditions: read-out: PPB (converted)
[3] = tested on: Liver microsomes; assay: (§2) Intrinsic clearance in human liver microsome assessed per mg of protein at 1 uM after 60 mins by LC-MS analysis; type: ADME; conditions: microsomes, 1 h, 1 µM
Procedure, shortened: (§3)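 Microsomal stability. Compound at 1 μM with liver microsomes (0.4 mg/mL protein) in 0.1 M phosphate pH 7.4 at 37 °C. Started with an NADPH-regenerating system plus MgCl2; controls lacked NADPH. Quenched with cold acetonitrile at time points up to 60 min. Parent loss measured by LC-MS and fitted to exponential decay to give CLint.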

[4] = tested on: Liver; assay: Intrinsic clearance in mouse liver microsome assessed per mg of protein at 1 uM after 60 mins by LC-MS analysis; type: ADME; conditions: microsomes, 1 h; procedure, shortened: as §3
[5] = Inhibition of His6-tagged recombinant Plasmodium berghei dihydroorotate dehydrogenase expressed in Escherichia coli using L-dihydroorotate as substrate after 10 to 15 mins by DCIP dye-based assay; conditions: in the assay text read “5 to 10 mins” for “10 to 15 mins”
Procedure, shortened: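 Truncated soluble enzyme lacking the N-terminal membrane domain. Final concentrations: 0.2 mM L-dihydroorotate, 0.02 mM CoQD, 0.12 mM DCIP. Reaction started with 10 nM enzyme and read at 600 nm for 5–10 min at 20 °C. Inhibitor 0.01–100 μM in 3-fold steps, in triplicate. IC50 from a three-parameter fit of vi/vo from initial rates.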

[6] = tested on: Plasmodium falciparum; assay: Antimalarial activity against Plasmodium falciparum 3D7 infected in human A positive erythrocytes by [3H]hypoxanthine uptake assay in presence of serum in medium; type: functional, organism-based
Procedure, shortened: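 Growth read by [3H]-hypoxanthine uptake. Each concentration run in quadruplicate and fitted to a four-parameter variable-slope log[I]-response model for 50% growth inhibition.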

[7] = tested on: Mus musculus; assay: Toxicity in Swiss mouse assessed as adverse effect at 20 mg/kg, po measured after 24 hrs; type: organism-based; design: dose 20 mg/kg, route oral; conditions: in vivo
[8] = Partition coefficient, log D of the compound at pH 7.4 by UV-HPLC analysis; conditions: octanol/water
[9] = Aqueous solubility of the compound in phosphate buffer at pH 6.5; type: physicochemical
Procedure, shortened: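 Non-equilibrium solubility. Concentrated DMSO stocks were diluted into pH 6.5 phosphate buffer (final DMSO 1% v/v) and precipitation was monitored by nephelometry. Solubility is given as the concentration range just before a turbidity signal rose above background.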

[10] = molecular target: T1, Dihydroorotate dehydrogenase (Plasmodium falciparum, UniProt Q54A96); assay: Inhibition of His6-tagged recombinant Plasmodium falciparum dihydroorotate dehydrogenase expressed in Escherichia coli using L-dihydroorotate as substrate after 5 to 10 mins by DCIP dye-based assay
T1 sequence (Q54A96 whole entry): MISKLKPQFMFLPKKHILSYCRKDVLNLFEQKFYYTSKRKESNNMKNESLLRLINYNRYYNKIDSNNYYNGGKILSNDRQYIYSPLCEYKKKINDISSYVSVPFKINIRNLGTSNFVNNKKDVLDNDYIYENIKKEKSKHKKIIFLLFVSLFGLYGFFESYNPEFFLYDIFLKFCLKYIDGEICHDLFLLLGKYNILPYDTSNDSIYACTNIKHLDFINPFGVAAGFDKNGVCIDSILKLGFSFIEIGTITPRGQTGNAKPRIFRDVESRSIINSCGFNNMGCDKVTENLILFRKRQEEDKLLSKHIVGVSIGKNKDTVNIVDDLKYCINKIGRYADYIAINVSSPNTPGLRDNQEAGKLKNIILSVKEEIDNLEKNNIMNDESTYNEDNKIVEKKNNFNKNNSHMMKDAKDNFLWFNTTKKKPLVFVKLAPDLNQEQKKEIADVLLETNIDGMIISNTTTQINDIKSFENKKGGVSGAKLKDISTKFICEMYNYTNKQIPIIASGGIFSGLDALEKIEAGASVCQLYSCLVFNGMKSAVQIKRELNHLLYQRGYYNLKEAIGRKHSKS

[11] = molecular target: Dihydroorotate dehydrogenase (quinone), mitochondrial (Homo sapiens, UniProt Q02127); assay: Inhibition of His6-tagged recombinant human dihydroorotate dehydrogenase expressed in Escherichia coli using L-dihydroorotate as substrate after 5 to 10 mins by DCIP dye-based assay
Dihydroorotate dehydrogenase (quinone), mitochondrial, sequence (Q02127 whole entry): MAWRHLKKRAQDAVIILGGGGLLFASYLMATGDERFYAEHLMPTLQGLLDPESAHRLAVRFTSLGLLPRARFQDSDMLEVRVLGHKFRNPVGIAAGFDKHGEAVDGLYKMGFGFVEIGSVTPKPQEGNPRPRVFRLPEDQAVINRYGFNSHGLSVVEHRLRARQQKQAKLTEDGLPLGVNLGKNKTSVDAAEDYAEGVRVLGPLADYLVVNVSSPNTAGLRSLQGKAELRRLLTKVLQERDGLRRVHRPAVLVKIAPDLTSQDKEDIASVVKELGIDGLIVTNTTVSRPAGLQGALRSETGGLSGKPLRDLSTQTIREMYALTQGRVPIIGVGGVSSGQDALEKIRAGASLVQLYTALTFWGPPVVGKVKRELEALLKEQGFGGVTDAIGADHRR

[12] = tested on: Mus musculus; assay: Time duration above 1 uM plasma concentration in Swiss mouse at 20 mg/kg, po; type: ADME, organism-based; design: dose 20 mg/kg, route oral; conditions: in vivo
Procedure, shortened: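 Non-fasted male Swiss outbred mice given a single gavage dose in suspension (0.5% Na-CMC, 0.5% benzyl alcohol, 0.4% Tween 80). One mouse per time point; blood taken by cardiac puncture under isoflurane into stabilizer over 24 h. Plasma measured by LC-MS; time above 1 μM read directly from the concentration-time profile.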

[13] = Antimalarial activity against Plasmodium berghei ANKA NK65 infected in po dosed Swiss Webster mouse assessed as reduction of parasitemia level administered qd for 4 days measured 24 hrs after last dose by light microscopic analysis; type: functional
[14] = tested on: Plasma; assay: as §1; type: ADME, cell-free
[15] = Antimalarial activity against Plasmodium berghei ANKA NK65 infected in Swiss Webster mouse assessed as reduction of parasitemia level at 2 mg/kg, po qd administered for 4 days measured 24 hrs after last dose by light microscopic analysis; type: functional; design: scale not given: the % may be the effect or the level left
Procedure, shortened: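 Female Swiss Webster mice, 8-10 weeks old (20-22 g), infected intraperitoneally with 2 × 10^7 P. berghei NK65 ANKA-infected erythrocytes. Oral doses in CMC vehicle (200 μL), first given 3 h post-infection, then at 24, 48 and 72 h. Parasitemia followed daily from 24 h by light microscopy at 1000× oil immersion, counting ≥10 fields of >100 erythrocytes. Mice losing ≥20% body weight were euthanized.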

[16] = Inhibition of His6-tagged recombinant Plasmodium berghei dihydroorotate dehydrogenase expressed in Escherichia coli using L-dihydroorotate as substrate after 5 to 10 mins by DCIP dye-based assay
[17] = as §2; type: ADME, microsomes; conditions: liver microsomes; procedure, shortened: as §3
[18] = phosphate buffer, read-out: solubility

Compound | Cmax [1] [nM] | fraction unbound [2] | CL [3] [µL/min/mg] | CL [4] [µL/min/mg] | IC50 [5] [nM] | EC50 [6] [nM] | Activity [7] | logD [8] | solubility [9, 18] [µM] | IC50 [10] [nM] | IC50 [16] [nM] | also measured
Cc1cc(Nc2ccc3sccc3c2)n2ncnc2n1 | 400 | 0.102 | 64 | 162 | 600 | 66 | Non-toxic | 2.6 | 22 (≈ 6.19 µg/mL) | 90 |  | 
Cc1cc(Nc2ccc3c(c2)CCCC3)n2ncnc2n1 | 2200 | 0.045 | 72 | 361 | 190 | 160 | Non-toxic | 3.4 | 89 (≈ 24.9 µg/mL) |  |  | IC50 [11]: > 100000 nM; Time [12]: 1 h
CCN(CC)CCCC(C)Nc1ccnc2cc(Cl)ccc12 (stereo unspecified) [CHLOROQUINE] |  |  |  |  |  |  |  |  |  |  |  | ED50 [13]: 1.8 mg/kg; PPB [14]: 87%; Activity [15]: 50%
Cc1cc(Nc2ccc(C(C)(C)C)c(F)c2)n2ncnc2n1 | 250 | 0.036 | 32 | 68 |  | 97 | Non-toxic | 3.5 |  | 35 | 110 | solubility ([9]; buffer): < 2.7 µM
Cc1cc(NC2Cc3ccccc3C2)n2ncnc2n1 | 500 | 0.239 | < 5 | 32 | 2400 | 400 | Non-toxic | 2.5 | 188 (≈ 49.9 µg/mL) | 500 |  | 
OC(c1cc(C(F)(F)F)nc2c(C(F)(F)F)cccc12)C1CCCCN1 (stereo unspecified) [MEFLOQUINE] |  |  |  |  |  |  |  |  |  |  |  | ED50 [13]: 3.8 mg/kg
Cc1cc(Nc2ccc(C(C)C)cc2)n2ncnc2n1 | 800 | 0.087 | 30 | 241 | 880 | 780 | Non-toxic | 3 | 47 (≈ 12.6 µg/mL) | 220 |  | IC50 [11]: > 100000 nM
Cc1cc(NC2CCc3ccccc3C2)n2ncnc2n1 (stereo unspecified) | 7800 |  | < 5 | 35 | 2300 | 1800 | Non-toxic | 2.9 |  | 540 |  | solubility ([9]; buffer): > 358 µM; Time [12]: 6 h
Cc1cc(Nc2ccc(C(F)(F)F)cc2)n2ncnc2n1 |  | 0.131 |  |  |  |  |  | 2.5 | 21 (≈ 6.16 µg/mL) |  |  | microsomal CLint at 1 µM [17]: 8 µL/min/mg
CCCc1c(C)nc2ncnn2c1Nc1ccc(C)cc1 |  |  |  |  |  | > 10000 |  |  |  | > 100000 | > 100000 | IC50 [11]: > 100000 nM
O=C1C(O)=C([C@H]2CC[C@H](c3ccc(Cl)cc3)CC2)C(=O)c2ccccc21 [ATOVAQUONE] |  |  |  |  |  | 1.5 |  |  |  |  |  | PPB [14]: 87%
CCCCCCCCc1ccc(Nc2cc(C)nc3ncnn23)cc1 |  |  |  |  |  | > 5000 |  |  |  | > 50000 | > 100000 | 
Cc1cc(Nc2ccc(OCc3ccccc3)cc2)n2ncnc2n1 |  |  |  |  |  | > 10000 |  |  |  | 5400 | > 100000 | 
Cc1cc(Nc2ccc(NC(C)(C)C)cc2)n2ncnc2n1 |  |  |  |  |  | > 5000 |  |  |  | > 50000 | > 100000 | 
C[C@H]1[C@H](OC(=O)CCC(=O)O)O[C@@H]2O[C@@]3(C)CC[C@H]4[C@H](C)CC[C@@H]1[C@@]24OO3 [ARTESUNATE] |  |  |  |  |  |  |  |  |  |  |  | ED50 [13]: 5.9 mg/kg
